# Only some compounds are listed: those with a hit (about 2.7% of all), similar ones and a draw of the others.
# CTSL1 counter = cathepsin L1 inhibition, PFM18AAP counter-screen; 0.49% of 300,000 active; inhibition, % at 5.96 µM; recombinant F. hepatica cathepsin L1, Z-Leu-Arg-MCA fluorescence;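 active means inhibition above the mean of all tested compounds plus 3 SD, set per screening campaign, cut at about 17% in these data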;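 further: 0% = plate median of test compound wells and 100% = 1 µM Z-Phe-Ala-diazomethylketone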
# PfM18AAP inh = PfM18AAP enzyme inhibition | recombinant PfM18AAP, H-Glu-NHMec fluorogenic cleavage | inhibition, % at 7.35 µM | 1.2% of 290,000 active;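 active means inhibition above the campaign mean inhibition over all tested compounds plus 3 SD, cut at about 28% in these data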;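 further: 0% = plate median of test compound wells and 100% = 2 mM ZnCl2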
# IMP-1 inhibitor = inhibitors of Pseudomonas aeruginosa IMP-1 metallo-beta-lactamase. AID 1556. purified IMP-1, nitrocefin hydrolysis, epi-absorbance fluorescence. inhibition, % at 5.6 µM. 0.45% of 290,000 active;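 active means inhibition above the mean plus 3 SD of all compounds in the same screening run, cut at about 4.5% in these data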;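 further: 0% = IMP-1 with DMSO and 100% = DMSO wells lacking enzyme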
#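 System: purified recombinant IMP-1 beta-lactamase. Medium: Zinc- and detergent-supplemented HEPES buffer, pH 7.1. Compound: one 5.6 µM dose […]. Schedule: 15 min preincubation plus 25 min reaction at 25 °C. Technique: Epi-absorbance fluorescence, 480 nm excitation, 530 nm emission.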
# VIM-2 inh = inhibitors of Pseudomonas aeruginosa VIM-2 metallo-beta-lactamase; 0.89% of 290,000 active; purified VIM-2, nitrocefin hydrolysis, epi-absorbance fluorescence; inhibition, % at 5.6 µM; AID 1527;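 active means inhibition above the mean of all tested compounds plus 3 SD, cutoff set per screening run, cut at about 7.5% in these data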;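 further: red hydrolysis product quenches plate fluorescence so inhibitors raise well fluorescence; 0% = enzyme with DMSO and 100% = DMSO without enzyme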
# The depositor's hits bear a star; nt = no result given.
SMILES,CTSL1 counter,PfM18AAP inh,IMP-1 inhibitor,VIM-2 inh
Cc1ccc(N(Cc2ccccc2)C(=O)c2cc(S(=O)(=O)N3CCOCC3)ccc2C)cc1,4.7,nt,nt,nt
CCN(CC)c1ccc(NC(=O)C2CCCN(S(=O)(=O)c3cccnc3)C2)c(C)c1 (stereo not given),-2.5,28.4*,-3.9,-3.6
O=C(COc1cc(Cl)c(Cl)cc1Cl)Nc1ccncc1,0.8,-5.0,-3.2,-1.8
COc1ccc(Cc2nnc(SCC(=O)Nc3ncc(C)s3)o2)cc1,0.7,20.9,-1.8,-4.6
CN(C)C(CNC(=O)c1ccc([N+](=O)[O-])cc1Cl)c1ccco1 (stereo not given),18.6*,10.9,-0.9,-1.7
S=C(Nc1ccc(N2CCOCC2)cc1)Nc1ccc2snnc2c1,0.7,30.1*,-2.9,-0.1
Clc1ccc(C[n+]2csc3ccccc32)cc1,-7.0,37.6*,-1.9,-3.6
CCOC(=O)Cc1csc(N/N=C/c2ccccc2)n1,1.8,4.4,-3.9,-2.6
CC(C)CN1C(=O)NC(NS(=O)(=O)c2ccc(N)cc2)(C(F)(F)F)C1=O (stereo not given),-0.1,-0.7,-2.1,-2.1
COc1ccc(-n2c(=O)c3c(C)c(C)sc3n(Cc3ccc(F)cc3)c2=O)c(OC)c1,1.1,-16.6,-0.3,-0.3
COc1cc(NC(=O)C(=O)NCCN2CCNCC2)c(OC)cc1Cl,-0.9,-8.1,-2.0,10.2*
CN(NC1OC(=O)c2ccccc21)c1ccc(Cl)cc1[N+](=O)[O-] (stereo not given),1.4,-5.4,1.2,0.9
CC(=O)Nc1ccc(NC(=O)C(C)OC(=O)CNS(=O)(=O)/C=C/c2ccc(C)cc2)cc1 (stereo not given),-15.6,nt,nt,nt
CCOc1ccccc1Nc1nnc(SC(C)C(=O)Nc2nc(-c3ccccc3)cs2)s1 (stereo not given),6.9,-2.5,-2.5,-3.6
Cc1ccc(NC(=O)C2C(C(=O)O)C3C=CC2C32CC2)cc1 (stereo not given),-2.6,-3.1,-6.2,-2.2
O=C(CSc1ncn[nH]1)Nc1ccccc1-c1ccccc1,3.6,14.0,-1.9,-2.8
O=C(N/N=C/C=C/c1ccc2c(c1)OCO2)c1ccc([N+](=O)[O-])cc1,2.3,-5.1,-4.2,-2.3
COc1ccccc1C(c1nnnn1CCc1ccccc1)N1CCCCCC1 (stereo not given),0.2,7.4,24.3*,2.1
COc1ccc2ccccc2c1C1NC(=O)NC(C)=C1[N+](=O)[O-] (stereo not given),1.4,3.6,-4.5,-3.7
O=C(Nc1nccs1)C1CCN(S(=O)(=O)c2cccnc2)CC1,-1.2,nt,nt,nt
O=C(NC1CCCC1)C(c1ccc(F)cc1)N(Cc1ccc(Cl)cc1)C(=O)CCl (stereo not given),40.6*,-7.7,-3.2,-2.0
COc1ccc(S(=O)(=O)N2CCOC23CCN(C(=O)c2c(F)cccc2Cl)CC3)cc1,-4.4,0.9,-1.8,-4.6
O=C(c1ccco1)N1CCN(C(c2ccccc2Cl)c2nnnn2CC2CCCO2)CC1 (stereo not given),19.4*,4.7,-1.4,-0.2
Cc1c(C(=O)NCc2cccs2)oc2ccc(Br)cc12,0.7,2.5,5.3*,1.4
CC(C)(C)OC(=O)CC[C@@H](C(=O)N1CCN(C(=O)OC(C)(C)C)CC1)n1cc(C(CO)NC(=O)OC(C)(C)C)nn1 (stereo not given in full),-2.6,6.3,-2.4,-2.7
SMILES,CTSL1 counter,PfM18AAP inh,IMP-1 inhibitor,VIM-2 inh
COC(=O)c1sc2nc(C)cc(C)c2c1N,-1.0,3.3,-1.1,0.8
CC[n+]1c(/C=C2/C=C(C)CC(C)(C)C2)sc2ccc(OC)cc21,0.8,-4.9,-2.0,-0.3
Oc1ccc(Br)cc1CNc1cnc2ccccc2c1,-1.5,2.5,-1.5,-1.2
COc1ccc(NC(=O)c2oc3ccccc3c2NC(=O)C2CCCO2)cc1OC (stereo not given),2.9,2.5,0.2,-0.5
O=C(COc1cc(Cl)c(Cl)cc1Cl)Nn1cnnc1,0.0,29.8*,-2.5,-2.5
Cc1ccc(Cn2cc(/C=N/Nc3ccc([N+](=O)[O-])cn3)c3ccccc32)cc1,2.1,54.1*,-2.6,-1.0
CCOC(=O)/C=c1\s/c(=C\c2ccc3c(c2)OCCO3)c(=O)n1CC(=O)NCC1CCCO1 (stereo not given),3.1,6.1,4.7*,3.1
O=[N+]([O-])c1cc([N+](=O)[O-])c(Oc2c(Cl)cccc2Cl)cc1NN1CCCCC1,-1.0,-18.6,4.8*,1.5
COC(CN(C(=O)CCl)C(C(=O)NC1CCCC(C)C1C)c1ccc(C)cc1)OC (stereo not given),61.1*,5.7,-3.9,-2.0
O=c1c2cccnc2[nH]c(=S)n1CCCN1CCN(c2ccc(F)cc2)CC1,-4.7,-7.3,-1.6,0.2
CN1CCN(c2nc(-c3cccc([N+](=O)[O-])c3)nc3ccccc23)CC1,4.4,-10.6,1.1,8.6*

# Bioassay records from PubChem.
